Rows were chosen to be rich in hits. Some 2.3% of all compounds tested hit in one or more screens of this group.
TRPC6 inh = mouse TRPC6 channel inhibition | Q61143 | HEK293-TRPC6, membrane potential dye, ACh-evoked depolarization; active compounds read low | B-score at 10 µM | 310,000 compounds, 1.1% hits | AID 2553;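 active means B-score under library mean minus 3 SD, initial fluorescence not abnormally high, positive integrated signal ratio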;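 further: B-score derived from integrated fluorescence ratio over the kinetic read; more negative B-score means stronger inhibition of depolarization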
TRPC4 act = activators of mouse TRPC4 channel | Q9QUQ5 | 310,000 compounds, 0.49% hits | B-score at 10 µM | HEK293 TRPC4beta/mu-opioid, Fluo4 calcium fluorescence; active compounds read high | AID 2237;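 active means B-score above 5 SD of library B-scores, and initial fluorescence ratio not above library mean plus 5 SD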;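 further: positive B-score marks a calcium rise read as TRPC4 activation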
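system = HEK293 cells stably co-expressing mouse TRPC4beta and mu-opioid receptor | schedule = Fluo4 dye loading 45 min at room temperature, 110 s recording | measure = B-scored integrated calcium fluorescence ratio | signal = Fluo4 calcium-sensitive dye fluorescence, kinetic, 1 Hz baseline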
TRPC4 block = blocks the mouse TRPC4 cation channel | HEK293 TRPC4beta/mu-opioid, DAMGO-evoked Fluo4 calcium flux; active compounds read low | B-score at 10 µM | 300,000 compounds, 0.39% hits;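 active means B-score over 3 SD under the library average, no early fluorescence shift, positive overall ratio signal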
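Assay system: Stable TRPC4beta/mu-opioid receptor HEK293 cells | Reagent: DAMGO in two steps, submaximal then maximal | Compound dosing: Single concentration per test compound | Signal: Fluo4 Ca2+ flux fluorescence | Evaluation: Per-well B score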
TRPC6 activator = mouse TRPC6 channel activation; Q61143; HEK293-TRPC6 membrane potential dye fluorescence; active compounds read high; B-score at 10 µM; 310,000 compounds, 0.13% hits;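 active means B-score of the integrated fluorescence ratio above library mean plus 3 SD, and starting fluorescence ratio within library mean plus 5 SD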;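 further: higher score means more depolarization so channel activation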
TRPC4 PAM = TRPC4 (mouse) allosteric potentiation. Q9QUQ5. HEK293 TRPC4beta/mu-opioid, DAMGO EC20, Fluo-4 Ca2+ flux; active compounds read high. B-score at 10 µM. 310,000 compounds, 0.42% hits;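 active means B-score of calcium response area above 5 SD of library B-scores, with initial fluorescence ratio within 5 SD of library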
Numbers stand for hits; . = inactive.

SMILES	TRPC6 inh	TRPC4 act	TRPC4 block	TRPC6 activator	TRPC4 PAM
Cc1ccc([N+](=O)[O-])c(OCCN2CCCCCC2)c1	.	.	.	.	.
Cc1cccc(OCC(=O)Nc2ccccc2N2CCN(C)CC2)c1	.	.	.	.	.
COc1ccccc1N1CCN(C2CCCN(C(=O)c3oc(C)cc3C)C2)CC1 (stereo unspecified)	.	54	.	.	.
CCOc1ccc(NC(=O)c2c[nH]n3c(=O)cc(C4CCN(C(=O)OC(C)(C)C)CC4)nc23)cc1	.	.	-7	.	.
OCC1(Cc2ccccc2)CCCN(Cc2cnn(-c3ccccc3)c2)C1 (stereo unspecified)	.	.	-7	.	.
CC1Cc2ccccc2N1C(=O)CSc1nc2c(c(=O)n(C)c(=O)n2C)n1Cc1ccc(F)cc1 (stereo unspecified)	.	.	.	.	49
Cc1[nH]n2c(=O)cc(-c3ccc([N+](=O)[O-])cc3)nc2c1-c1ccccc1	.	.	-5	.	.
C=CCNc1nc(N2CCCC2)nc2ccccc12	.	.	-7	.	.
CCOC(=O)C1CCCN(C(=O)CCn2nnnc2CN2CCOCC2)C1 (stereo unspecified)	.	.	.	.	10
CCN(CCNC(=O)C1CCN(S(=O)(=O)c2cccc3nsnc23)CC1)c1ccccc1	.	.	.	.	.
COc1ccc(CN(C)C(=O)Cc2ccc(OC)c(S(=O)(=O)N3CCOCC3)c2)cc1	.	.	.	.	.
COc1ccc(C(=O)O)cc1S(=O)(=O)N(C)CCc1ccccn1	.	46	.	.	.
CCOC(=O)C1(Cc2cccc(F)c2)CCN(Cc2cnn(CC)c2)CC1	.	125	.	.	.
CN1C(N)=NC(=O)/C1=C\c1ccc(Br)cc1	.	.	.	.	.
Cc1nc(N2CCN(c3ccccn3)CC2)c2c(C)c(C(=O)N3CCN(c4ccc(F)cc4)CC3)sc2n1	.	.	-10	.	.
O=C1C(=O)N(c2nccs2)C(c2ccccc2F)/C1=C(\O)c1ccc2c(c1)OCCO2 (stereo unspecified)	.	.	.	.	.
COCCn1c(SCc2ccccc2F)nc2ccccc2c1=O	.	.	-6	.	.
CCNC(=O)OCC(CC)NC(=O)OCC(C)C (stereo unspecified)	.	.	.	.	.
COc1cc(C(=O)NCC(c2cccs2)N(C)C)cc(Cl)c1OC(C)C (stereo unspecified)	.	63	.	.	.
Clc1cccc(OCCOCCN2CCNCC2)c1Cl	.	44	.	.	.
CCCCC(C(=O)NC(=O)NCc1ccccc1)N1C(=O)c2ccccc2C1=O (stereo unspecified)	.	.	-6	.	.
NC(=O)NC(=O)COC(=O)/C=C/c1cccc(Br)c1	.	.	.	.	.
O=c1c2ccccc2[nH]c(=S)n1CCN1CCCC1	.	.	.	.	.
CN1CCN(c2ccc(NC(=O)COc3cccc4ccccc34)cc2)CC1	.	177	.	.	.
CCc1nc(SCC(=O)N2CCCc3ccccc32)c2oc3ccccc3c2n1	.	.	-5	.	.
SMILES	TRPC6 inh	TRPC4 act	TRPC4 block	TRPC6 activator	TRPC4 PAM
O=C(CCc1ccccc1)NCc1ccc2c(c1)OCO2	.	.	.	.	.
CCc1noc(C)c1C(=O)NC1CCCc2c1cnn2-c1ccc(C(C)(C)C)cc1 (stereo unspecified)	.	.	.	.	.
CCc1ccccc1Nc1nc2ccccc2n1CC	.	.	.	.	.
Cc1ccc(S(=O)(=O)N2CCC(N3CCN(C)CC3)CC2)cc1Cl	.	.	.	.	35
CCN(CC)CCC(O)(c1ccccc1)C1CCCCC1 (stereo unspecified)	.	.	.	.	.
Cc1cc(OCCCCn2ccnc2)cc(C)c1Cl	.	141	.	.	.
COc1cccc(OCc2cc(C(=O)N3CCC(c4ccncc4)CC3)no2)c1	.	.	.	.	.
CC(C)(C)c1ccccc1OCC(=O)NCCCn1ccnc1	.	55	.	.	.
